High-throughput results: PubChem BioAssay, several laboratories
PAFAH2 FP inh – inhibitors of human PAFAH2. Q99487. recombinant PAFAH2, FP-rhodamine activity probe, fluorescence polarization. inhibition, % at 3.39 µM. 0.99% of 340,000 active;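 active = inhibition above the mean over all tested compounds plus 3 SD, cut at about 30% in these data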;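 note: inhibitors block probe labeling of enzyme so polarization drops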
Apaf1 inhib – human Apaf-1 inhibition; AID 489030; O14727; reconstituted apoptosome caspase-3 activity, DEVD-Rh110 fluorescence; 0.71% of 330,000 active; inhibition, % at 20 µM; active = inhibition of at least 40% at 20 µM
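System – cell-free apoptosome with Apaf-1, procaspase-3 and caspase-9 · Buffer or medium – pH 7.5 Hepes buffer with CHAPS, BSA, DTT · Also added – cytochrome c with DEVD-Rh110 · Times – 30 min compound preincubation, 50 min activation, room temperature · Technique – Rh110 fluorescence intensity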
PREPL inhibitor – inhibitors of human prolyl oligopeptidase-like enzyme PREPL; Q4J6C6; recombinant PREPL, fluorescence polarization activity-based probe; inhibition, % at 5.96 µM; 0.68% of 320,000 active; AID 2751; in the data active = inhibition above about 43%
PAFAH1B2 FP inh – blocks human PAF acetylhydrolase 1b catalytic subunit 2. AID 492953. recombinant PAFAH1B2, FP-rhodamine activity probe, fluorescence polarization. P68402. inhibition, % at 3.39 µM. 1.2% of 340,000 active;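 active = inhibition above the mean of all tested compounds plus 3 SD, cut at about 24% in these data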
PAFAH1B3 inh – blocks human PAF acetylhydrolase 1B catalytic subunit 3 | recombinant PAFAH1B3, FP-rhodamine probe, fluorescence polarization | inhibition, % at 3.39 µM | Q15102 | 0.28% of 340,000 active;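 active = inhibition above the screen-wide average of all tested compounds plus 3 SD, cut at about 25% in these data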
pPAFAH FP inh – pPAFAH (human) enzyme inhibition | Q13093 | recombinant pPAFAH, FP-rhodamine probe fluorescence polarization | inhibition, % at 3.39 µM | 1.5% of 330,000 active;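 active = inhibition above the mean inhibition across the screen plus 3 SD, cut at about 25% in these data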;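 note: inhibitors block binding of the rhodamine activity-based probe so polarization drops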
Target sequence (Q13093 whole entry, looked up): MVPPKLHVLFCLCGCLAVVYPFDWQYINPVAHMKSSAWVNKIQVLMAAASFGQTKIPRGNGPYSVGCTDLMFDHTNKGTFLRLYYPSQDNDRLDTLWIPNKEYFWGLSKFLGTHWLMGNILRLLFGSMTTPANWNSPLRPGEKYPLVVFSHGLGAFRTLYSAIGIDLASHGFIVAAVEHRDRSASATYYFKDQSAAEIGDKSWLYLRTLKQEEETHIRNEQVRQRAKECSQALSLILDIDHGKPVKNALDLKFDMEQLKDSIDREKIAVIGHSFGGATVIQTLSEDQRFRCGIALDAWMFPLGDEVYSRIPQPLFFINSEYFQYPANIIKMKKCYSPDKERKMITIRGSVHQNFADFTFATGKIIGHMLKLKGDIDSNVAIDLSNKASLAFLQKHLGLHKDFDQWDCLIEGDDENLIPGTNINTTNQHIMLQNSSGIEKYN
PAFAH1B3 confirm – PAFAH1B3 (human) inhibition, confirmed; shares compounds with PAFAH1B3 inh; recombinant PAFAH1B3, FP-Rh activity-based probe, fluorescence polarization; inhibition, % at 3.39 µM; 30% of 390 active;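 active = average inhibition over triplicate runs above the hit cutoff set in the earlier primary screen, cut at about 25% in these data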
Of the large screens only hits and unclear results are named; the others gave an inactive call (follow-up assays come after a bar, where shown). The list is not random: actives were taken first. Their share in the collection is about 3.5%.

COc1ccc(/C=C/C(=O)OCC(=O)Nc2ccc(Cl)cn2)cc1	none
O=C(COC(=O)CC1CCCC1)Nc1cc2c(cc1Cl)C(=O)c1ccccc1C2=O	none
CCOC(=O)c1c(S(=O)(=O)Nc2ccccn2)c(C)n(C)c1C	none
Cc1ccc(C(=O)O)cc1N1C(=O)c2cccc3cc(Br)cc(c23)C1=O	PAFAH1B3 inh 57 | PAFAH1B3 confirm 57
CCNCC(=O)N1c2ccccc2CCc2ccc(NC(=O)OC(C)C)cc21	PAFAH1B3 inh 30.8 | PAFAH1B3 confirm inactive
COC(=O)CCc1c(C)c(C(=O)c2cc(F)c(F)c(F)c2F)c2ccccn12	PAFAH1B3 inh 29 | PAFAH1B3 confirm inactive
Cc1cc(Br)ccc1OCC(=O)NNC(=O)Cc1ccccc1	none
O=C(CC1C(=O)NCCN1Cc1ccccc1C(F)(F)F)NCCN1CCOCC1 (centres undefined)	none
ON=C1c2ccccc2-c2ccc(O)cc21	PAFAH1B3 inh 36.7 (no result: Apaf1 inhib, PREPL inhibitor, pPAFAH FP inh) | PAFAH1B3 confirm 27.7
O=C(COC(=O)c1ccc([N+](=O)[O-])o1)NCc1ccc(F)cc1	none
O=C(CCS(=O)(=O)c1ccc(Br)s1)Nc1ccccc1Br	none
CCOC(=O)c1c(C)[nH]c(C(=O)OCc2ccc(F)cc2)c1C	none (no result: PREPL inhibitor, pPAFAH FP inh)
C/C(=N/Nc1ccc([N+](=O)[O-])cc1)c1c[nH]c2ccccc12	PAFAH1B3 inh 36.1 (no result: PREPL inhibitor, pPAFAH FP inh) | PAFAH1B3 confirm inactive
COc1cccc(NC(=O)CSc2nc3c(c(-c4ccco4)c2C#N)CCCC3)c1	none
CCC(Sc1nc2ccsc2c(=O)n1-c1ccc(Cl)c(C)c1)C(=O)NCc1ccco1 (centres undefined)	none
O=C(Nc1ccccc1N1CCOCC1)c1cccc2c(Br)cccc12	none
Cc1nnc(N2C(=O)c3cccc4c([N+](=O)[O-])ccc(c34)C2=O)s1	PAFAH1B3 inh 28.6 | PAFAH1B3 confirm inactive
O=C(N/N=C/c1cc(Br)ccc1OC(=O)c1ccc(Br)cc1)c1ccncc1	PAFAH1B3 inh 25.7 | PAFAH1B3 confirm inactive
COc1ccc2nc(NNC(=O)c3cc(=O)c4ccccc4o3)sc2c1	PAFAH1B3 inh 29 | PAFAH1B3 confirm inactive
Nc1nonc1N/N=C/c1c(O)ccc2ccccc12	PAFAH1B3 inh 31.0 | PAFAH1B3 confirm inactive
CCc1nnc(NC(=O)c2cc(S(=O)(=O)N3CCOCC3)ccc2N2CCCCC2)s1	none (no result: Apaf1 inhib, PREPL inhibitor, pPAFAH FP inh)
Cc1ccc(NC(=O)CSc2nc3ccccc3c(=O)n2CCCC(=O)NCCCN2CCOCC2)cc1C	none
COc1ccc2nc(NC(=O)C3CCN(C(=O)c4ccco4)CC3)sc2c1	none
Cn1c(-c2ccccc2)c(C=O)c2ccccc21	none
Nc1ccc(N2CCN(c3ccc(F)cc3)CC2)cc1	none
O=C(CSc1nccc(=O)[nH]1)N1CCc2ccccc2C1	PAFAH1B3 inh 28.1 | PAFAH1B3 confirm inactive
COc1ccccc1NCCC(=O)O	none
O=C(NNC(=O)C12CC3CC(CC(C3)C1)C2)c1ccccc1F	none
COc1ccc(S(=O)(=O)NCCc2c[nH]c3ccc(Cl)cc23)cc1	none
COc1cc(-c2nc3c4ccccc4nc(=S)n3[nH]2)cc(OC)c1OC	PAFAH1B3 inh 29.7 | PAFAH1B3 confirm inactive
O=c1c2cccc3c2c(nn1CN1CCOCC1)-c1ccccc1-3	PAFAH1B3 inh 26.4 | PAFAH1B3 confirm 36.2
CCN(CC)c1ccc(/C=N/Nc2nc3ccccc3[nH]2)c(O)c1	PAFAH1B3 inh 26.8 | PAFAH1B3 confirm 25.6
O=[N+]([O-])c1ccc(/C=N/Nc2nc(NCc3ccccc3)nc(N3CCOCC3)n2)cc1	none
Cc1cc2cc(CNC(=O)Nc3ccccc3)ccc2n1C	PAFAH1B3 inh 30.2 | PAFAH1B3 confirm inactive
CC1(NC(=O)c2cc(Cl)nc3ccccc23)CCS(=O)(=O)C1 (centres undefined)	PAFAH1B3 inh 35.3 | PAFAH1B3 confirm inactive
